These results are taken from PubChem BioAssay.

The structures appear in SMILES notation. Activity calls are given as the source filed them.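 The calls were made as follows, unless noted: active = NADPH fluorescence slope more negative than the mean of all samples by about 3 SD, 99.7% confidence; inactive = the rest.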

Test [1] can be described thus: inhibitors of TNFa-induced NFkB p65 translocation, primary screen, imaging, HUVEC, MLSMR starter and 10KST1 sets (AID 438;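 active = inhibition above 20% together with a positive visual image hit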;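 also: compound added about 3h40 before a 20 min TNFalpha stimulation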;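 as to inhibition: signal is the nuclear over cytoplasmic p65 intensity ratio per well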). Conditions: HUVEC TNFa-induced p65 nuclear translocation; cell count: measured here: nuclei count (cytotoxicity indicator), at 2.08 µM; inhibition: at 2 µM, stronger effect = higher value, 0% TNFa-plus-vehicle, 100% no-TNFa wells.
A short description of test [2]: inhibitors of mutant huntingtin aggregation, primary screen, imaging, exon1htt(103Q)mCFP cells, high-content imaging (AID 483;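 active = visual image review flags a hit and inhibition of aggregation exceeds 20%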;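 also: compound exposure lasted 3 days before fixation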;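 as to nuclei count: percent of the per-plate median nuclei count of sample wells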). Conditions: exon1htt(103Q)mCFP cell line, aggregate imaging, at 2 µM; inhibition of aggregation: stronger effect = higher value; nuclei count: measured here: cell count, toxicity.
Test [3] is described as follows: inhibitors of E-selectin induction by TNFa, primary screen, imaging, HUVEC, immunofluorescence, MLSMR starter and 10KST1 sets (AID 487;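 active = visually confirmed hit in the image check and inhibition above 20%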;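 as to inhibition: signal is fraction of cell area covered by stained E-selectin grains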;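 as to nuclei count: 100% = median nuclei count of all wells on the same plate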). Conditions: HUVEC TNFalpha-induced E-selectin immunofluorescence imaging, at 2 µM; inhibition: stronger effect = higher value; nuclei count: measured here: cell number, toxicity.
In test [4] the target is Voltage-gated potassium channel subunit beta-2 (Rattus norvegicus) (UniProt P62483). The test is described as follows: KvBeta enzyme negative modulators, primary screen, biochemical, NADPH fluorescence (AID 622;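 active = fluorescence slope higher than the sample average by over 3 SD, cut at about -0.22 in these data, passing the limit was not always enough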;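 also: slope of raw intensity against log time taken from 70 to 1610 s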). Conditions: recombinant KvBeta, 4-cyanobenzaldehyde reduction, at 10 µM, stronger effect = higher value.
Chain of Voltage-gated potassium channel subunit beta-2 (Rattus norvegicus) (P62483 whole entry, looked up): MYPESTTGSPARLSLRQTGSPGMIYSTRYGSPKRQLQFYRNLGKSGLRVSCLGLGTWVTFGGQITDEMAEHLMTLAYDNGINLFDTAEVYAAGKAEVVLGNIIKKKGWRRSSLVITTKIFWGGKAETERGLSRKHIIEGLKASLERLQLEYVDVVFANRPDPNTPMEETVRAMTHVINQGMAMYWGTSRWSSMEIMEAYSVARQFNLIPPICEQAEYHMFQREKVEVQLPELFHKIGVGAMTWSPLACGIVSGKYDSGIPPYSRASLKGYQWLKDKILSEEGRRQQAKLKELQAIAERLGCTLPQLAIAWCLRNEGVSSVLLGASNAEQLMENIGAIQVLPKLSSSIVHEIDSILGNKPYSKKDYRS
The target is the same in test [5]. The experiment in a line: KvBeta positive modulators, primary screen, biochemical, NADPH fluorescence (AID 623).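 Also: fluorescence intensity change per second fitted from 20 to 320 s.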 Conditions: Recombinant KvBeta, NADPH fluorescence decrease slope, 10 min; at 10 µM; stronger effect = lower value.
Test [6] addresses Alpha-2C adrenergic receptor (Homo sapiens) (UniProt P18825). The test is described as follows: modulators of alpha2C/GIRK thallium flux, primary screen, cell-based, HEK293 alpha2C/GIRK1/2 (AID 624;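 active = fluorescence slope after compound addition differing from the mean of all screened samples at 99.7% confidence, in either direction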;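 also: slope of fluorescence ratio to pre-addition baseline per second over 15 to 24 s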). Conditions: thallium flux BTC fluorescence, at 10 µM, actives lie on both sides.
A short description of test [7]: inhibitors of larval lipid processing in zebrafish, primary screen, whole organism, PED6 fluorescence, gall bladder and intestine (AID 686;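 active = a full or partial loss of lipid-probe fluorescence in the fish gall bladder, intestine or both, judged by eye; inactive = no fluorescence loss, or compound toxic to the fish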;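 also: larvae 5 to 7 days old with five fish per well; signal comes from phospholipase A2 cleavage of quenched PED6 carried via bile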). Conditions: Zebrafish larvae PED6 lipid processing, fluorescence scoring; screened at 20 µM (by protocol). In short, it runs like this: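 Incubation: overnight exposure of larvae to compound plus PED6 / Test system: live zebrafish larvae aged 5-7 days, whole organism / Amount: 5 larvae per well / Read-out basis: visual per-well fluorescence inhibition score / Signal: visual fluorescence microscopy scoring of gall bladder, gut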

Test [8] in a line: inhibitors of Sendai virus-induced IRF3 signaling, primary screen, TLR/RLR signaling modifier project, cell-based, Sendai virus stimulus, luciferase, 10K MLSCN set (AID 602276;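 active = inhibition at or above 50% at 10 µM; inactive = inhibition below 50%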;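 also: firefly luciferase from ISG56 promoter only with Renilla not read in this screen; 0% = Sendai virus plus DMSO and 100% = medium plus DMSO without virus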). Conditions: HEK293 RL24 IRF3 luciferase reporter, at 10 µM, stronger effect = higher value.
Test [9] is described as follows: inhibitors of poly I:C-induced TLR3 signaling, primary screen, cell-based, poly I:C stimulus, luciferase, 10K MLSCN set (AID 602277;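 active = inhibition of the reporter signal at or above 50%; inactive = inhibition below 50%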). Conditions: HEK293-TLR3 RL24 IRF3 luciferase reporter, at 10 µM, stronger effect = higher value.

Chain of Alpha-2C adrenergic receptor (Homo sapiens) (P18825 whole entry, looked up): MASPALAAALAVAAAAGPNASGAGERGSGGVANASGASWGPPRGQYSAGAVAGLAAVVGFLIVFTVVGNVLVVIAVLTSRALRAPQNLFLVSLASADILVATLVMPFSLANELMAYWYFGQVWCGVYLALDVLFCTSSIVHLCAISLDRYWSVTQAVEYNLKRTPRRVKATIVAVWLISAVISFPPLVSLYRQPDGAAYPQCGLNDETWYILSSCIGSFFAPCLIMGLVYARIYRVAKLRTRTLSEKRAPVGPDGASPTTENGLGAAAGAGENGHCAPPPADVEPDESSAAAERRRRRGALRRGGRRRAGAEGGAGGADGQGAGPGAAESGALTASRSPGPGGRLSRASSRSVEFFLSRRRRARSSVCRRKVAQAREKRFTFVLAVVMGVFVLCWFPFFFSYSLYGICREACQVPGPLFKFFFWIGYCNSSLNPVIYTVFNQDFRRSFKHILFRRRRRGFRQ

On to `C=CCSc1nnc(-c2ccc(Cl)cc2Cl)o1`, for which the cell count in [1] came out at 400. The inhibition in test [1] was 0.2% (inactive); in test [3], 14.7% (inactive); in test [8], -1.24% (inactive); in test [9] it was -58.3% (inactive). The inhibition of aggregation in [2] was 16.3% (inactive). For the same compound, the nuclei count in [2] stood at 84.8%; in test [3], 88.4%. Besides, the fluorescence slope in test [4] was -0.373 (inactive). In test [5], the NADPH fluorescence slope was -5.2e-05 (inactive). For the same compound, the slope in test [6] was 0.00563 (inactive). Moreover, the outcome in test [7] was inactive.

As for `COc1ccc(OCCOC(=O)c2cccc(-n3cnnn3)c2)cc1`, the cell count in test [1] was 289. For the same compound, the inhibition in test [1] is 4.4% (inactive); in test [3], -5.5% (inactive); in test [8] it was -2.23% (inactive); in test [9] it was -15.7% (inactive). Moreover, in test [2], the inhibition of aggregation was 8.2% (inactive). For the same compound, the nuclei count in [2] stood at 92.8%; in test [3], 112%. Moreover, the fluorescence slope in [4] was -0.462 (inactive). Further, the NADPH fluorescence slope in test [5] is -4.8e-05 (inactive). For the same compound, in test [6], the slope is 0.00521 (inactive). Moreover, the outcome in test [7] was inactive.

Turning to `O=C(COC(=O)c1ccccc1C(=O)c1ccccc1)c1ccco1`, the cell count in [1] was determined as 327. For the same compound, the inhibition in [1] is 7.4% (inactive); in test [3], 4% (inactive); in [8], -5.98% (inactive); in test [9] it was 2.21% (inactive). In test [2], the inhibition of aggregation is -2.3% (inactive). Besides, the nuclei count in test [2] was 89.2%; in test [3] it was 113%. In addition, the fluorescence slope in test [4] was -0.501 (inactive). Moreover, the NADPH fluorescence slope in test [5] was 2.4e-06 (inactive). Further, the slope in test [6] was 0.00441 (inactive). The result in test [7] was inactive.

As to `O=C(NCCCN1CCCC1=O)c1cccnc1`, the cell count in [1] turned out to be 364. Moreover, the inhibition was 2.5% (inactive) in test [1], 35.2% (inactive) in test [3], -11.4% (inactive) in [8] and -7.12% (inactive) in test [9]. Moreover, the inhibition of aggregation in test [2] is -3.8% (inactive). Moreover, the nuclei count in test [2] turned out to be 108%; in test [3], 100%. In test [4], the fluorescence slope was -0.432 (inactive). Moreover, the NADPH fluorescence slope in [5] was -4.3e-06 (inactive). Besides, the slope in test [6] is 0.00372 (inactive). Also, the compound was called inactive in test [7].

Consider `CCC(C(=O)NC(C)CCc1ccco1)n1nc(C)n2c(cc3occc32)c1=O` (centres undefined), for which the cell count in test [1] was 488. For the same compound, the inhibition in test [1] is 6% (inactive); in test [3], -121% (inactive); in test [8], 2.28% (inactive); in [9], 2.25% (inactive). Also, in [2], the inhibition of aggregation was -13.2% (inactive). In addition, the nuclei count in [2] was 84.5%; in test [3], 98.3%. In addition, the fluorescence slope in test [4] is -0.475 (inactive). Besides, in test [5], the NADPH fluorescence slope was -2e-05 (inactive). Besides, the slope in test [6] was 0.00405 (inactive). The result in test [7] was inactive.

As for `O=C(COc1ccc(F)cc1)Nc1ccc(-n2cnnn2)cc1`, the cell count in [1] was found to be 568. Further, the inhibition is 1.1% (inactive) in test [1], 52.5% (inactive) in [3], 8.39% (inactive) in [8] and 1.26% (inactive) in [9]. In addition, in test [2], the inhibition of aggregation is 34.2% (inactive). For the same compound, the nuclei count came to 90.5% in test [2] and 62.3% in test [3]. In addition, the fluorescence slope in [4] is -0.409 (inactive). Also, in [5], the NADPH fluorescence slope is -0.000109 (inactive). The slope in test [6] is 0.00564 (inactive). Also, the compound was classed as inactive in test [7].

For `CCn1c(SCC(=O)Nc2ccccc2N2CCCCC2)nc2c1c(=O)n(C)c(=O)n2C`, the cell count in [1] amounted to 490. In addition, the inhibition is -5.6% (inactive) in test [1], -15.6% (inactive) in test [3], 16.1% (inactive) in [8] and 18.7% (inactive) in test [9]. The inhibition of aggregation in test [2] was 19.9% (inactive). The nuclei count in test [2] was determined as 93.1%; in test [3] it was 89.4%. For the same compound, in test [4], the fluorescence slope is -0.338 (inactive). Moreover, the NADPH fluorescence slope in test [5] is -6.7e-05 (inactive). Moreover, in test [6], the slope was 0.00404 (inactive). Moreover, the compound was called inactive in [7].

`CC(C)(C)c1ccc(C(=O)N2CCC(C(=O)NCc3ccncc3)CC2)cc1`: the cell count in test [1] came to 344. The inhibition in test [1] is -5.2% (inactive); in test [3], -64.8% (inactive); in [8], -14.5% (inactive); in test [9], -39% (inactive). For the same compound, the inhibition of aggregation in test [2] is -12.2% (inactive). Moreover, the figures for the nuclei count in [2] and in test [3] were 108% and 113%, respectively. Moreover, in test [4], the fluorescence slope was -0.368 (inactive). For the same compound, the NADPH fluorescence slope in [5] was -4.7e-05 (inactive). In addition, the slope in test [6] was 0.00471 (inactive). Moreover, the call in test [7] was inactive.

With `O=C(c1cnn2c(C(F)F)cc(-c3ccccc3)nc12)N1CCN2CCCC2C1` (centres undefined), the cell count in test [1] was 223. In addition, the inhibition in test [1] is -3.7% (inactive); in test [3], -87.1% (inactive); in test [8], 15.8% (inactive); in test [9], 32.7% (inactive). Moreover, in [2], the inhibition of aggregation was 13% (inactive). Besides, the nuclei count is 100% in [2] and 129% in test [3]. Besides, in [4], the fluorescence slope is -0.251 (inactive). The NADPH fluorescence slope in [5] is -1.6e-05 (inactive). Moreover, the slope in test [6] is 0.00468 (inactive). Further, the result in [7] was inactive.

For `COC(=O)c1ccccc1NC(=O)c1cnc2sccn2c1=O`, the cell count in test [1] was 505. Further, the inhibition is -19.2% (inactive) in [1], 14.9% (inactive) in [3], 5.91% (inactive) in test [8] and -1.07% (inactive) in test [9]. Besides, the inhibition of aggregation in test [2] was 14% (inactive). Moreover, the nuclei count was found to be 77.5% in test [2] and 98% in test [3]. Moreover, the fluorescence slope in [4] was -0.369 (inactive). Further, the NADPH fluorescence slope in test [5] was -5.8e-05 (inactive). In addition, the slope in test [6] was 0.00479 (inactive). The result in test [7] was inactive.

As to `COc1ccccc1NC(=O)NC(N)=O`, the cell count in test [1] amounted to 580. Also, the inhibition in [1] is 0.5% (inactive); in test [3], -36.1% (inactive); in [8], 2.43% (inactive); in test [9], 1.16% (inactive). Further, in test [2], the inhibition of aggregation is -22.8% (inactive). Further, the figures for the nuclei count in test [2] and in [3] were 104% and 115%, respectively. Moreover, the fluorescence slope in test [4] is -0.386 (inactive). Moreover, in [5], the NADPH fluorescence slope was 4.8e-06 (inactive). The slope in test [6] is 0.00503 (inactive). The compound was classed as inactive in test [7].

Consider `CCC(=O)N(Cc1ccco1)c1nc(-c2cc(OC)ccc2OC)cs1`, for which the cell count in test [1] was found to be 643. For the same compound, the inhibition in [1] was -8% (inactive); in test [3] it was -11.7% (inactive); in test [8] it was 8.75% (inactive); in test [9] it was 7.6% (inactive). The inhibition of aggregation in [2] was 18.8% (inactive). For the same compound, the figures for the nuclei count in test [2] and in test [3] were 100% and 101%, respectively. In addition, in [4], the fluorescence slope is -0.397 (inactive). In test [5], the NADPH fluorescence slope was -4.8e-05 (inactive). The slope in [6] is 0.00497 (inactive). Besides, the compound was called inactive in test [7].
